Test results published in PubChem BioAssay AID624363 (Broad Institute, 2012).
Activity calls are given as the source filed them.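 Rule for the calls: active = in every test run, a falling-signal curve whose half-maximal concentration is at most twice the top tested dose; inconclusive = runs disagree, flat fit at 30 to 70% inhibition, or poor fit; inactive = every test run inactive.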

Tests used:
[1] = MITF transcriptional activity inhibition, TRPM1 luciferase – cell-based, SK-MEL-5, dry powder, set 5, dose response (AID 624363); conditions: SK-MEL-5 TRPM1 promoter luciferase reporter, 24 h; at 35 µM (top of the series)
Method in brief: (§1)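 Assay system: SK-MEL-5 melanoma line with stable TRPM1 promoter–luciferase reporter; buffer or medium: phenol red-free DMEM, 10% FBS; compound: pin-transferred compounds; incubation: compound exposure 24 h at 37 °C, one day after plating; detection: SteadyGlo luciferase luminescence after 5 min at room temperature; control set: parthenolide 27 µM positive control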

[2] = tested on: SK-MEL-5 TRPM1 promoter luciferase reporter, 24 h; test: as above
Method in brief: as §1

| SMILES | activity change, negative = inhibition [1] | AC50 [2] [µM] |
| --- | --- | --- |
| O=C(NC1=C(N2CCN(c3ccccc3)CC2)C(=O)c2ccccc2C1=O)c1ccccc1 | -32.8% (inactive) |  |
| COc1ccc(C2=C(NC(=O)c3ccc4ccccc4c3)C(=O)c3ccccc3C2=O)cc1 | -15.2% (inactive) |  |
| COc1ccc(C2=C(NC(=O)c3ccc(OC)cc3-c3cccc(OC)c3)C(=O)c3ccccc3C2=O)cc1 | -14.7% (inactive) |  |
| O=C1C(NS(=O)(=O)c2ccc(Br)cc2)=C(N2CCN(c3ccccc3)CC2)C(=O)c2ccccc21 | -44.3% (inactive) |  |
| O=C(NC1=C(c2ccc(Oc3ccccc3)cc2)C(=O)c2ccccc2C1=O)c1ccccc1 | -5.77% (inactive) |  |
| C=CCNC1=C(NCC=C)C(=O)c2ccccc2C1=O | -12.8% (inactive) |  |
| COc1cccc(-c2cc(C(=O)NC3=C(Cl)C(=O)c4ccccc4C3=O)ccc2OC)c1 |  | 3.34 |
